pPAFAH inh – pPAFAH (human) enzyme inhibition; Q13093; AID 463082; hit rate 1.5% among 330,000; inhibition, % at 3.39 µM; recombinant pPAFAH, FP-rhodamine probe fluorescence polarization;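 active = inhibition above the mean inhibition across the screen plus 3 SD, cut at about 25% in these data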;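 note: inhibitors block binding of the rhodamine activity-based probe so polarization drops; 0% = enzyme with DMSO and 100% = wells lacking pPAFAH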
PAFAH2 FP inh – PAFAH2 (human) inhibition; inhibition, % at 3.39 µM; hit rate 0.99% among 340,000; recombinant PAFAH2, FP-rhodamine activity probe, fluorescence polarization;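 active = inhibition above the mean over all tested compounds plus 3 SD, cut at about 30% in these data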;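 note: inhibitors block probe labeling of enzyme so polarization drops; 0% = enzyme with DMSO and 100% = wells lacking PAFAH2 protein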
HTRA1 inhibitor – HTRA1 (human) protease inhibition | Q92743 | recombinant HTRA1, FP-rhodamine activity-based probe, fluorescence polarization | inhibition, % at 5.96 µM | hit rate 0.5% among 340,000 | AID 504803; in the data active = inhibition above about 36%;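 note: 0% = enzyme with DMSO and 100% = wells lacking enzyme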
Target sequence (Q92743 whole entry, looked up): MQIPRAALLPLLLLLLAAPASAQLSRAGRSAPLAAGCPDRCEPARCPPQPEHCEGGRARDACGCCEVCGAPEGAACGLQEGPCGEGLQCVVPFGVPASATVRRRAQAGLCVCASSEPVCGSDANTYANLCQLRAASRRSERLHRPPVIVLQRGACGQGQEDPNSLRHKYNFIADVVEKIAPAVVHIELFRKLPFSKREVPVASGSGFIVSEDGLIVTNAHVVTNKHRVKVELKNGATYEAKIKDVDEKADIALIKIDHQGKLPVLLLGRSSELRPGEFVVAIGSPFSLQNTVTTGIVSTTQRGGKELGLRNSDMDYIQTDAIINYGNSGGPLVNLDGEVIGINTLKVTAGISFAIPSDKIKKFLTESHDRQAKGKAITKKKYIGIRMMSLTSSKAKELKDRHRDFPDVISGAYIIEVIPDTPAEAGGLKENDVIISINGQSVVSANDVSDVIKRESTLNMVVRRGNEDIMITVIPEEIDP
PAFAH1B2 FP inh – PAFAH1B2 (human) inhibition; inhibition, % at 3.39 µM; hit rate 1.2% among 340,000; P68402; recombinant PAFAH1B2, FP-rhodamine activity probe, fluorescence polarization;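 active = inhibition above the mean of all tested compounds plus 3 SD, cut at about 24% in these data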;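 note: 0% = enzyme with DMSO and 100% = wells lacking PAFAH1B2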
mABHD4 FP – inhibits mouse alpha/beta hydrolase domain 4; Q8VD66; purified mABHD4, FP-Rh probe fluorescence polarization; inhibition, % at 8.92 µM; hit rate 0.54% among 370,000; AID 720543;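 active = inhibition exceeding the mean over every tested compound plus 3 SD, cut at about 30% in these data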;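 note: 0% = plate median of compound wells and 100% = S159A mutant with DMSO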
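Assay system: mouse ABHD4 enzyme, wild type / Also added: fluorescent activity-based probe FP-Rh / Doses: single nominal dose of 8.92 µM, 0.89% DMSO final / Timing: 45 min compound pre-incubation plus 60 min probe step, 25 °C / Signal: FP readout, ex 525 nm / em 598 nm / Control set: S159A mutant/DMSO as 100%, compound-well median as 0%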
PAFAH1B3 FP inh – blocks human PAF acetylhydrolase 1B catalytic subunit 3; Q15102; recombinant PAFAH1B3, FP-rhodamine probe, fluorescence polarization; inhibition, % at 3.39 µM; hit rate 0.28% among 340,000; AID 492972;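 active = inhibition above the screen-wide average of all tested compounds plus 3 SD, cut at about 25% in these data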;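 note: 0% = enzyme with DMSO only and 100% = wells lacking PAFAH1B3 protein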
mABHD4 conf – confirmation of mouse ABHD4 inhibitors. shares compounds with mABHD4 FP. purified mABHD4, FP-Rh probe fluorescence polarization. inhibition, % at 8.92 µM. hit rate 55% among 1,800. AID 720658;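 active = mean inhibition across replicates above the hit cutoff set in the primary screen, cut at about 30% in these data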;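 note: 0% = wild-type ABHD4 with DMSO and 100% = catalytically dead S159A mutant with DMSO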
Active calls of the source: *; / = no result given. Compounds with a hit are over-represented: about 2.8% of the library has one in this group of screens.

SMILES | pPAFAH inh | PAFAH2 FP inh | HTRA1 inhibitor | PAFAH1B2 FP inh | mABHD4 FP | PAFAH1B3 FP inh | mABHD4 conf
Cc1nc(SCC(=O)NC(=O)NCc2ccccc2)nc(C)c1C | 3 | 2 | -1 | 12 | 9 | -4 | /
COc1cccc(/C=C/C(=O)OCC(=O)c2ccc(C)c(C)c2)c1OC | 7 | 21 | -15 | 1 | -8 | 0 | /
CCOC(=O)c1c(C)[nH]c2cc(Br)c(O)cc12 | 10 | 1 | 0 | 6 | 39* | 6 | 60*
COc1cccc(C(=O)CC(=O)C(=O)Nc2cc(OC)ccc2OC)c1 | 7 | -7 | 2 | 11 | 32* | 8 | 8
CCOc1ncccc1C(=O)OCC(=O)Nc1cc(C)ccc1C | 24 | 13 | 0 | 1 | 0 | -6 | /
O=C(COC(=O)/C=C/c1cccc(Cl)c1)Nc1ccc(N2CCOCC2)cc1 | 6 | 3 | 1 | 7 | -2 | 14 | /
COc1ccc(CCn2c(O)c(C=Nc3cccc(F)c3)c(=O)[nH]c2=O)cc1OC | 1 | / | / | / | 1 | / | /
N[C@H](C(=O)N1CCC[C@@H]1C(=O)N1CCC2CCN(S(=O)(=O)c3ccccc3)CC21)c1ccccc1 (stereo partly specified) | / | / | / | / | -6 | / | /
CCOC(=O)c1c(C)n2c3c(cc(C)cc13)CCC2 | -3 | 6 | -4 | 6 | 31* | 8 | -4
CCc1ccccc1OCC(=O)Nc1cccc(S(=O)(=O)N2CCCC2)c1 | / | -4 | -24 | 4 | 1 | 4 | /
COc1cc2c3c(c1)/C(=C1/SC(NC(C)=O)=NC1=O)C(=O)N3C(C)(C)C=C2C | 8 | 4 | 9 | 10 | 38* | 4 | 27
Cc1cccc(NC(=O)NNC(=O)c2ccccn2)c1 | 6 | 7 | 3 | 2 | 30* | 5 | 27
Cc1oc2ccc(OC(=O)N3CCOCC3)cc2c1C(=O)OC(C)C | 13 | 11 | -3 | 5 | 59* | 3 | 54*
Cc1ccc(S(=O)(=O)N(C)C)cc1NC(=O)COC(=O)CCNS(=O)(=O)c1ccccc1 | / | 5 | -1 | 11 | 8 | 3 | /
COCC(C)N1CC(O)=C(c2nc(-c3ccc(Cl)cc3)cs2)C1=N (stereo unspecified) | 16 | 19 | 8 | 2 | 32* | -6 | 29
Cc1cc(NCc2ccccn2)n2ncc(-c3ccccc3)c2n1 | 1 | 1 | 12 | 10 | 45* | 0 | 47*
CNC(=O)COC(=O)/C=C/c1ccco1 | 5 | 0 | 2 | -4 | 4 | 6 | /
Cc1ccc(C(=O)c2ccccc2C(=O)OCC(=O)NC(=O)NC(C)(C)C)cc1 | -6 | 14 | 6 | 3 | -7 | 1 | /
COC(=O)C1CN(Cc2cn(Cc3ccccc3)nn2)CCS(=O)(=O)N1Cc1ccc(F)cc1 (stereo unspecified) | / | / | / | / | 5 | / | /
COc1ccc(OC)c(C(c2c(C)[nH][nH]c2=O)c2c(C)[nH][nH]c2=O)c1 | -4 | 6 | 3 | 0 | 3 | 4 | /
Cc1cccc(C(=O)Nc2sc(-c3ccccc3)cc2C(=O)O)c1 | 34* | 23 | -11 | 33* | 51* | 9 | 53*
CCNC(=S)NNC(=O)c1cnccn1 | / | / | / | / | 46* | / | 54*
CN(C)CCNc1cccc2sc3ccc(O)cc3c(=O)c12 | / | / | / | / | 31* | / | 18
CC(=O)Nc1ccc(Nc2c3c4c(cccc4n(C)c2=O)C(=O)c2ccccc2-3)cc1 | 33* | 14 | 21 | 14 | 31* | 11 | 33*
COc1ccc(C=CC(=O)c2ccc(OC)c(OC)c2O)cc1OC | / | 1 | -2 | 2 | -6 | 8 | /
CCc1ccc(OCC(=O)NNC(=S)NC(=O)C2CC2)c(Br)c1 | / | -6 | -3 | 1 | 1 | 4 | /
Cc1c(C)n2c(SCC(=O)NC3CCCCC3)nnc2[nH]c1=O | 7 | 4 | 6 | 4 | 31* | 2 | 5
Cc1ccc(O)c(CP(=O)(c2ccccc2)c2ccccc2)c1 | 10 | -1 | -3 | -2 | -2 | -3 | /
